Test results from ChEMBL document CHEMBL1821604, “Anticancer activity and cDNA microarray studies of a (RS)-1,2,3,5-tetrahydro-4,1-benzoxazepine-3-yl]-6-chloro-9H-purine, and an acyclic (RS)-O,N-acetalic 6-chloro-7H-purine” (Eur J Med Chem, 2011).

Tests used:
[1] = tested on: MCF-10A; assay: Cytotoxicity against human MCF10A cells after 6 days by SRB colorimetric assay; type: cell-based; settings: 144 h
[2] = Therapeutic index, ratio of IC50 for human MCF10A cells to IC50 for human MCF7 cells; type: cell-based; settings: MCF10A cells (normal) versus MCF7 cells (cancer), read-out: Ratio IC50
Method in brief: (§1)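 Each cell line grown in DMEM with 10% FBS, 37 °C, 5% CO₂. Cells seeded and allowed 24 h, then drug added in medium (≤0.1% v/v DMSO). Medium and drug renewed at day 3, cells kept 3 more days. Sulforhodamine-B read at 492 nm. IC₅₀ taken from semilog dose-response curves by linear interpolation, triplicate wells, at least twice. Index = IC₅₀ normal line / IC₅₀ cancer line.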

[3] = tested on: HT-29; assay: Cytotoxicity against human HT-29 cells after 6 days by SRB colorimetric assay; type: functional, cell-based; settings: HT-29, 144 h
[4] = Cytotoxicity against rat IEC-6 cells after 6 days by SRB colorimetric assay; type: cell-based; settings: IEC-6, 144 h
[5] = Therapeutic index, ratio of IC50 for rat IEC-6 cells to IC50 for human HT-29 cells; type: cell-based; settings: IEC-6 cells (normal) versus HT-29 cells (cancer), read-out: Ratio IC50; method in brief: as §1
[6] = tested on: MCF7; assay: Cell cycle arrest in human MCF7 cells assessed as accumulation at G0/G1 phase at IC50 after 48 hrs using annexin V-FITC and propidium iodide staining based FACS analysis; type: functional
[7] = tested on: MCF7; assay: Cell cycle arrest in human MCF7 cells assessed as accumulation at S phase at IC50 after 48 hrs using annexin V-FITC and propidium iodide staining based FACS analysis; type: functional
[8] = tested on: MCF7; assay: Cell cycle arrest in human MCF7 cells assessed as accumulation at G2/M phase at IC50 after 48 hrs using annexin V-FITC and propidium iodide staining based FACS analysis; type: functional
[9] = tested on: HT-29; assay: Cell cycle arrest in human HT-29 cells assessed as accumulation at G0/G1 phase at IC50 after 48 hrs using […] propidium iodide staining based FACS analysis; type: functional
[10] = tested on: HT-29; assay: Cell cycle arrest in human HT-29 cells assessed as accumulation at S phase at IC50 after 48 hrs using […] propidium iodide staining based FACS analysis; type: functional
[11] = tested on: HT-29; assay: Cell cycle arrest in human HT-29 cells assessed as accumulation at G2/M phase at IC50 after 48 hrs using […] propidium iodide staining based FACS analysis; type: functional
[12] = tested on: MCF7; assay: Induction of apoptosis in human MCF7 cells assessed viable cells at IC50 after 48 hrs using annexin V-FITC staining by flow cytometry; type: functional
Method in brief: (§2)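 Cells exposed 48 h to the compound at its IC₅₀ concentration, with 0.5% DMSO-only cells as control. Stained with annexin V-FITC plus propidium iodide, then flow cytometry. Gating: annexin+/PI− = early apoptotic; annexin+/PI+ = late apoptotic; PI only = dead/necrotic; double-negative = viable.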

[13] = tested on: MCF7; assay: Induction of apoptosis in human MCF7 cells assessed early apoptotic cells at IC50 after 48 hrs using annexin V-FITC staining by flow cytometry; type: functional; method in brief: as §2
[14] = tested on: MCF7; assay: Induction of apoptosis in human MCF7 cells assessed late apoptotic cells at IC50 after 48 hrs using annexin V-FITC staining by flow cytometry; type: functional; method in brief: as §2
[15] = tested on: MCF7; assay: Induction of apoptosis in human MCF7 cells assessed necrotic cells at IC50 after 48 hrs using annexin V-FITC staining by flow cytometry; type: functional; method in brief: as §2
[16] = tested on: HT-29; assay: Induction of apoptosis in human HT-29 cells assessed viable cells at IC50 after 48 hrs using annexin V-FITC staining by flow cytometry; type: functional; method in brief: as §2
[17] = tested on: HT-29; assay: Induction of apoptosis in human HT-29 cells assessed early apoptotic cells at IC50 after 48 hrs using annexin V-FITC staining by flow cytometry; type: functional; method in brief: as §2
[18] = tested on: HT-29; assay: Induction of apoptosis in human HT-29 cells assessed late apoptotic cells at IC50 after 48 hrs using annexin V-FITC staining by flow cytometry; type: functional; method in brief: as §2
[19] = tested on: HT-29; assay: Induction of apoptosis in human HT-29 cells assessed necrotic cells at IC50 after 48 hrs using annexin V-FITC staining by flow cytometry; type: functional; method in brief: as §2
[20] = tested on: MCF7; assay: Down regulation of GBP1 gene expression in human MCF7 cells at IC50 after 48 hrs by cDNA microarray technique relative to control; type: functional
Method in brief: (§3)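 Cells (8 × 10⁶) were cultured in DMEM with 10% heat-inactivated FBS at 37 °C under 5% CO₂. They were exposed for 48 h to compound at its IC₅₀, with DMSO-treated parallel cultures as controls (final DMSO ≤0.1% v/v). Total RNA was isolated by trizol/chloroform phase separation, RNeasy column cleanup and on-column DNase, then quantified by OD260/OD280. Expression was profiled by cDNA microarray relative to control.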

[21] = tested on: HT-29; assay: Down regulation of HAS2 gene expression in human HT-29 cells at IC50 after 48 hrs by cDNA microarray technique relative to control; type: functional; method in brief: as §3
[22] = tested on: HT-29; assay: Down regulation of COL11A1 gene expression in human HT-29 cells at IC50 after 48 hrs by cDNA microarray technique relative to control; type: functional
Method in brief: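 8 × 10⁶ cells exposed 48 h to compound at its IC50 concentration; total RNA isolated with trizol/chloroform and RNeasy columns including on-column DNase step; RNA quantified by OD 260/280; DMSO-treated cultures as control.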

[23] = tested on: HT-29; assay: Down regulation of NBEA gene expression in human HT-29 cells at IC50 after 48 hrs by cDNA microarray technique relative to control; type: functional
[24] = tested on: MCF7; assay: Upregulation of CRTAM gene expression in human MCF7 cells at IC50 after 48 hrs by cDNA microarray technique relative to control; type: functional
[25] = tested on: HT-29; assay: Down regulation of ZFYVE9 gene expression in human HT-29 cells at IC50 after 48 hrs by cDNA microarray technique relative to control; type: functional
[26] = tested on: HT-29; assay: Down regulation of PRPS1 gene expression in human HT-29 cells at IC50 after 48 hrs by cDNA microarray technique relative to control; type: functional
[27] = tested on: HT-29; assay: Down regulation of SNRP70 gene expression in human HT-29 cells at IC50 after 48 hrs by cDNA microarray technique relative to control; type: functional
[28] = tested on: MCF7; assay: Upregulation of ANKRD35 gene expression in human MCF7 cells at IC50 after 48 hrs by cDNA microarray technique relative to control; type: functional
[29] = tested on: MCF7; assay: Down regulation of ZNF365 gene expression in human MCF7 cells at IC50 after 48 hrs by cDNA microarray technique relative to control; type: functional
[30] = tested on: MCF7; assay: Down regulation of RHAG gene expression in human MCF7 cells at IC50 after 48 hrs by cDNA microarray technique relative to control; type: functional
[31] = tested on: HT-29; assay: Upregulation of KIAA0553 gene expression in human HT-29 cells at IC50 after 48 hrs by cDNA microarray technique relative to control; type: functional
[32] = tested on: HT-29; assay: Down regulation of PRO1855 gene expression in human HT-29 cells at IC50 after 48 hrs by cDNA microarray technique relative to control; type: functional
[33] = tested on: HT-29; assay: Down regulation of HKE2 gene expression in human HT-29 cells at IC50 after 48 hrs by cDNA microarray technique relative to control; type: functional; method in brief: as §3
[34] = tested on: HT-29; assay: Down regulation of LIR9 gene expression in human HT-29 cells at IC50 after 48 hrs by cDNA microarray technique relative to control; type: functional; method in brief: as §3

SMILES: COC(CN(c1ccccc1CO)S(=O)(=O)c1ccccc1[N+](=O)[O-])n1cnc2ncnc(Cl)c21 (racemic)
- IC50 [1]: 6.23 µM
- selectivity ratio [2]: 1.92
- IC50 [3]: 3.28 µM
- IC50 [4]: 12.1 µM
- selectivity ratio [5]: 3.69
- Activity [6]: 65.09%
- Activity [7]: 23.94%
- Activity [8]: 10.98%
- Activity [9]: 71.58%
- Activity [10]: 10.5%
- Activity [11]: 12.7%
- Activity [12]: 20.36%
- Activity [13]: 6.36%
- Activity [14]: 48.49%
- Activity [15]: 24.79%
- Activity [16]: 54.93%
- Activity [17]: 21.1%
- Activity [18]: 15.64%
- Activity [19]: 8.33%
- fold change (FC) [20]: -2.01
- fold change (FC) [21]: -2.01
- fold change (FC) [22]: -2.03
- fold change (FC) [23]: -2.89
- fold change (FC) [24]: 2.09

SMILES: O=C(OCC1c2ccccc2-c2ccccc21)N1CC(n2cnc3c(Cl)ncnc32)OCc2ccccc21 (racemic)
- IC50 [1]: 2.14 µM
- selectivity ratio [2]: 3.19
- IC50 [3]: 3.38 µM
- IC50 [4]: 10.1 µM
- selectivity ratio [5]: 2.99
- Activity [6]: 64.39%
- Activity [7]: 22.43%
- Activity [8]: 13.18%
- Activity [9]: 74.68%
- Activity [10]: 14.7%
- Activity [11]: 14.9%
- fold change (FC) [25]: -2.52
- fold change (FC) [26]: -2.68
- fold change (FC) [27]: -2.78
- Activity [12]: 5.07%
- Activity [13]: 7.27%
- Activity [14]: 72.81%
- Activity [15]: 14.85%
- Activity [16]: 59.69%
- Activity [17]: 18.07%
- Activity [18]: 13.63%
- Activity [19]: 8.61%
- fold change (FC) [28]: 6.08
- fold change (FC) [29]: 2
- fold change (FC) [20]: -2.02
- fold change (FC) [30]: -6.26
- fold change (FC) [31]: 2.07
- fold change (FC) [32]: -2
- fold change (FC) [33]: -2
- fold change (FC) [34]: -2.08
